The source made the active and inactive calls. No cut-off for these calls is given here.
How the values were obtained:
Type in all cases: functional, cell-based
HEp-2 [1] = assay: Induction of apoptosis in human Hep2 cells assessed as pro-caspase 3 level at 36 uM by Western blot analysis; conditions: TDE = time-dependent effect
Method in brief: (§1)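 Treatment: 36 µM for 0, 6, 12 or 24 h, alone or with 2.5 mM N-acetylcysteine or 500 U/mL catalase. Lysis 60 min at 4 °C in Hepes pH 7.4/1% Triton X-100 with phosphatase and protease inhibitors, spin 13000g. Lysates run on 12% SDS-PAGE, blotted to nitrocellulose, probed with polyclonal antibodies, HRP/DAB detection. Representative of ≥3 experiments.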

HEp-2 [2] = assay: Induction of apoptosis in human Hep2 cells at 36 uM after 24 hrs by MTT assay in presence of Ac-LEHD-cmk caspase 9 inhibitor
Method in brief: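 Pretreatment: HEp-2 (1.2 × 10^4/well, plated 24 h earlier) given caspase-9 inhibitor Ac-LEHD-cmk at 5, 10 or 20 µM for 1 h. Then 36 µM for 24 h. Inhibitory ratio by MTT, n = 3, mean ± SD.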

HEp-2 [3] = assay: Induction of apoptosis in human Hep2 cells at 36 uM after 24 hrs by MTT assay in presence of z-VAD-fmk pan-caspase inhibitor
Method in brief: (§2)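 HEp-2 cells in RPMI-1640 with 10% FBS at 37 °C, 5% CO2, seeded at 1.2 × 10^4 cells/well and grown 24 h. Pretreated 1 h with z-DEVD-fmk (5 µM, line 1) or z-VAD-fmk (10 µM, line 2), then exposed to 36 µM agent for 24 h, with DMSO below 0.05%. Cell inhibitory ratio read by MTT; n = 3, mean ± SD.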

HEp-2 [4] = assay: Induction of apoptosis in human Hep2 cells at 36 uM after 24 hrs by MTT assay in presence of z-DEVD-fmk caspase 3 inhibitor; method in brief: as §2
HEp-2 [5] = assay: Induction of apoptosis in human Hep2 cells assessed as increase in pro-apoptotic Bax protein at 36 uM after 24 hrs by Western blot analysis in presence of NAC; method in brief: as §1
HEp-2 [6] = assay: Induction of apoptosis in human Hep2 cells assessed as decrease in Bcl-2 at 36 uM after 24 hrs by Western blot analysis in presence of NAC; method in brief: as §1
HEp-2 [7] = assay: Induction of apoptosis in human Hep2 cells assessed as increase in AIF level at 36 uM after 24 hrs by Western blot analysis in presence of NAC; method in brief: as §1
HEp-2 [8] = assay: Induction of apoptosis in human Hep2 cells assessed as cleaved caspase 3 level at 36 uM after 24 hrs by Western blot analysis in presence of NAC; method in brief: as §1
HEp-2 [9] = assay: Induction of apoptosis in human Hep2 cells assessed as caspase activated DNase level at 36 uM after 24 hrs by Western blot analysis in presence of NAC; method in brief: as §1
HEp-2 [10] = assay: Induction of apoptosis in human Hep2 cells assessed as increase in pro-apoptotic Bax protein at 36 uM after 24 hrs by Western blot analysis in presence of CAT; method in brief: as §1
HEp-2 [11] = assay: Induction of apoptosis in human Hep2 cells assessed as decrease in Bcl-2 at 36 uM after 24 hrs by Western blot analysis in presence of CAT; method in brief: as §1
HEp-2 [12] = assay: Induction of apoptosis in human Hep2 cells assessed as increase in AIF level at 36 uM after 24 hrs by Western blot analysis in presence of CAT; method in brief: as §1
HEp-2 [13] = assay: Induction of apoptosis in human Hep2 cells assessed as cleaved caspase 3 level at 36 uM after 24 hrs by Western blot analysis in presence of CAT; method in brief: as §1
HEp-2 [14] = assay: Induction of apoptosis in human Hep2 cells assessed as caspase activated DNase level at 36 uM after 24 hrs by Western blot analysis in presence of CAT; method in brief: as §1
HEp-2 [15] = assay: Induction of apoptosis in human Hep2 cells assessed as decrease in cyclin B level at 36 uM after 24 hrs by Western blot analysis; conditions: TDE = time-dependent effect; method in brief: as §1
HEp-2 [16] = assay: Induction of apoptosis in human Hep2 cells assessed as decrease in cdc2 level at 36 uM after 24 hrs by Western blot analysis; conditions: TDE = time-dependent effect; method in brief: as §1
HEp-2 [17] = assay: Induction of apoptosis in human Hep2 cells assessed as increase in phospho-cdc2 (Tyr15) level at 36 uM from 6 to 24 hrs by Western blot analysis; method in brief: as §1
HEp-2 [18] = assay: Induction of apoptosis in human Hep2 cells assessed as increase in phospho-cdc25C (ser216) level at 36 uM from 6 to 24 hrs by Western blot analysis; method in brief: as §1
HEp-2 [19] = assay: Induction of apoptosis in human Hep2 cells assessed as increase in p21/WAF1 level at 36 uM from 6 to 24 hrs by Western blot analysis; method in brief: as §1
HEp-2 [20] = assay: Induction of apoptosis in human Hep2 cells assessed as increase in p21/WAF1 level at 36 uM after 24 hrs by Western blot analysis; method in brief: as §1
HEp-2 [21] = assay: Induction of apoptosis in human Hep2 cells assessed as decrease in cyclin B level at 36 uM after 24 hrs by Western blot analysis in presence of NAC; method in brief: as §1
HEp-2 [22] = assay: Induction of apoptosis in human Hep2 cells assessed as decrease in cdc2 level at 36 uM after 24 hrs by Western blot analysis in presence of NAC; method in brief: as §1
HEp-2 [23] = assay: Induction of apoptosis in human Hep2 cells assessed as increase in phospho-cdc2 (Tyr15) level at 36 uM from 6 to 24 hrs by Western blot analysis in presence of NAC; method in brief: as §1
HEp-2 [24] = assay: Induction of apoptosis in human Hep2 cells assessed as increase in phospho-cdc25C (ser216) level at 36 uM from 6 to 24 hrs by Western blot analysis in presence of NAC; method in brief: as §1
HEp-2 [25] = assay: Induction of apoptosis in human Hep2 cells assessed as increase in p21/WAF1 level at 36 uM from 6 to 24 hrs by Western blot analysis in presence of NAC; method in brief: as §1
HEp-2 [26] = assay: Induction of apoptosis in human Hep2 cells assessed as increase in p21/WAF1 level at 36 uM after 24 hrs by Western blot analysis in presence of NAC; method in brief: as §1

Which results are given for C=C1C(=O)[C@]23[C@H](O)[C@H]1CC[C@H]2[C@@]12CO[C@]3(O)[C@@H](O)[C@@H]1C(C)(C)CC[C@@H]2O [ORIDONIN]?
Activity (HEp-2 [1]): tde; Activity (HEp-2 [2]): Active; Activity (HEp-2 [3]): inactive; Activity (HEp-2 [4]): inactive; Activity (HEp-2 [5]): inactive; Activity (HEp-2 [6]): inactive; Activity (HEp-2 [7]): inactive; Activity (HEp-2 [8]): inactive; Activity (HEp-2 [9]): inactive; Activity (HEp-2 [10]): inactive; Activity (HEp-2 [11]): inactive; Activity (HEp-2 [12]): inactive; Activity (HEp-2 [13]): inactive; Activity (HEp-2 [14]): inactive; Activity (HEp-2 [15]): tde; Activity (HEp-2 [16]): tde; Activity (HEp-2 [17]): Active; Activity (HEp-2 [18]): Active; Activity (HEp-2 [19]): Active; Activity (HEp-2 [20]): inactive; Activity (HEp-2 [21]): inactive; Activity (HEp-2 [22]): inactive; Activity (HEp-2 [23]): inactive; Activity (HEp-2 [24]): inactive; Activity (HEp-2 [25]): inactive; Activity (HEp-2 [26]): inactive

Source: ChEMBL document CHEMBL1165982, “Induction of G(2)/M phase arrest and apoptosis by oridonin in human laryngeal carcinoma cells” (J Nat Prod, 2010)
